Rows were chosen to be rich in hits. Some 4.7% of all compounds tested hit in one or more screens of this group.
NR3A LBD binder: binders of NR3A ligand-binding domain, primary screen, biophysical, differential scanning fluorimetry, uHTS; Glutamate receptor ionotropic, NMDA 3A (GRIN3A) ligand-binding domain; NR3A LBD differential scanning fluorimetry, Tm shift; 0% = protein alone, 100% = glycine-bound protein; Tm shift relative to glycine control, % at 25 µM; 340,000 tested, 2.5% active; AID 1259313, 2017;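 active = melting temperature shift of at least 10% of the positive control shift, at one fixed dose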
ADAM10 inh: human ADAM10 inhibitors, primary screen, biochemical, QFRET, HTS | 370,000 tested, 0.62% active | Disintegrin and metalloproteinase domain-containing protein 10 (Homo sapiens), O14672 | inhibition, % at 7 µM | recombinant ADAM10, EDANS/DABCYL FRET peptide cleavage, 3 h;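 active = inhibition above a per-campaign cutoff equal to the mean of compounds falling between control-based bounds plus 3 SD, cut at about 20% in these data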
Target sequence (O14672 214-748 limits assumed): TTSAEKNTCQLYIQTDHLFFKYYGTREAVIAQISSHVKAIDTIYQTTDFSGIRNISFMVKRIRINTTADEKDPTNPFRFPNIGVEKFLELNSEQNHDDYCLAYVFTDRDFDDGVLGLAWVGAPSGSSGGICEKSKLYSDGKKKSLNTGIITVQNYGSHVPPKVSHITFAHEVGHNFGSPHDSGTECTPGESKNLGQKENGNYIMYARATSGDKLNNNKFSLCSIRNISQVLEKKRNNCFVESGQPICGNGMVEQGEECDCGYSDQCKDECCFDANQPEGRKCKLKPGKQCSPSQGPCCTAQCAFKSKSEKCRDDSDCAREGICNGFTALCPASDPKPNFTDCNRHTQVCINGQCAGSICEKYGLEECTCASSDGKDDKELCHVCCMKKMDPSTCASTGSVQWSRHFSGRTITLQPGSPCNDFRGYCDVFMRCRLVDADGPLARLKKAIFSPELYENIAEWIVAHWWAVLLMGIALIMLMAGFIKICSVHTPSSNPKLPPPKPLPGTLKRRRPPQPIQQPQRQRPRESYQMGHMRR
MPTP inh: mitochondrial permeability transition pore inhibitors, primary screen, biochemical, isolated mouse mitochondria, absorbance. Ca2+ swelling absorbance, 30 min. inhibition, % at 10 µM. 360,000 tested, 1.4% active. AID 602449, 2012;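 active = inhibition of 50% or more, scaled per plate between neutral and stimulator controls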
ADAM17 inh: ADAM17 inhibitors, primary screen, biochemical, QFRET; Disintegrin and metalloproteinase domain-containing protein 17 (Homo sapiens), P78536; recombinant ADAM17, EDANS/DABCYL FRET peptide cleavage; inhibition, % at 6.95 µM; 370,000 tested, 0.83% active;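 active = inhibition above the mean of compounds lying between control limits plus 3 SD, set per campaign, cut at about 8.5% in these data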
SKN-1 block: suppressors of acrylamide-induced Pgst-4::GFP reporter in worms, primary screen, SKN-1 inhibitor project, whole organism, uHTS, GFP/RFP fluorescence ratio, strain VP596 | C. elegans VP596 Pgst-4::GFP/RFP ratio, 24 h | inhibition, % at 21.8 µM | 360,000 tested, 0.49% active | AID 624304, 2012;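 active = interference check ratio from 0.5 to 1.5 plus GFP to RFP signal ratio inhibition reaching or exceeding a fixed threshold, cut at about 30% in these data, passing the limit was not always enough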
MT1-MMP act inh: blockers of MT1-MMP proenzyme processing, primary screen, HT1080 RFP-PRO-GFP cells, GFP/RFP fluorescence. 360,000 tested, 0.061% active. AID 651647, 2012. GFP/RFP ratio change, % at 20 µM. GFP/RFP ratio fluorescence, overnight; percent of plate control window, DMSO zero. Matrix metalloproteinase-14 (Homo sapiens), P50281;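 active = GFP/RFP ratio change of at least 30% with cell ATP level not reduced by more than half and red fluorescence within 50% of control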
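Material – HT1080 RFP-PRO-GFP cells · Control set – DMSO wells and RFP-L50D-GFP cells · Incubation – overnight cell settling, then overnight compound exposure, 37 °C, 5% CO2 · Compound dosing – single-point 20 µM compound, 1% DMSO · Read-out – GFP/RFP fluorescence ratio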
Numbers stand for hits; n = inactive; x = not tested or not shown.

SMILES | NR3A LBD binder | ADAM10 inh | MPTP inh | ADAM17 inh | SKN-1 block | MT1-MMP act inh
Cc1nn(-c2ccccc2)c2c1C(c1ccc([N+](=O)[O-])cc1)N1C(=N2)C(=O)Nc2ccccc21 (stereo not drawn) | n | n | n | n | n | n
Cc1cc(Sc2nc(NC(C)(C)C)nc(N3CCOCC3)n2)nc(Cl)n1 | n | n | n | n | n | n
C=CCOC(=O)C1=C[C@H](C2CCCCC2)C[C@H](OCc2ccc(CO)cc2)O1 | n | n | n | n | n | n
COc1ccc(C(=O)NC(=S)Nc2cccc(NC(=O)c3ccco3)c2)cc1[N+](=O)[O-] | 12 | n | n | n | n | n
COc1ccc(NC(=O)c2ccc(NC(=O)CN3CCN(c4ccccc4)CC3)cc2)cc1 | 19 | n | n | n | n | n
COc1ccc(CCNC(=O)Nc2cccc([N+](=O)[O-])c2)cc1OC | n | n | n | n | n | n
C[C@@H]1C[C@H](O)c2cc(Cl)ccc2N1 | n | n | n | n | n | n
CCOC(=O)c1cc(-c2ccccc2)nn1CC1CC(c2ccc(OC)cc2)=NO1 (stereo not drawn) | 13 | n | n | n | n | n
CCCN=C1N(C)C[C@@H]2[C@@H]3C(=O)N(Cc4ccccc4)C(=O)[C@@H]3[C@](Cc3ccccc3)(C(=O)OC)N12 | n | n | n | n | n | n
COc1ccc(C(=O)c2c(-c3ccc(OC)cc3)oc3ccccc23)cc1 | n | n | n | n | n | n
CN(CC(=O)Nc1ccc(Cl)c(C(F)(F)F)c1)C(=O)c1cc(-c2ccncc2)nc2ccccc12 | 21.3 | n | n | n | n | n
CCOC(=O)c1c(C=O)c2sc(C)cc2n1C | n | n | n | n | n | n
CN(Cc1ccccc1)S(=O)(=O)c1nnc(NC(=O)c2ccccc2)s1 | n | n | n | n | n | n
CCCOc1cccc(-c2nn(-c3ccccc3)cc2/C=C(\C#N)C(=O)NCCCn2ccnc2)c1 | 11 | n | n | n | n | n
O=C(COC(=O)CCc1c[nH]c2ccccc12)NCc1ccccc1 | 11.6 | n | n | n | n | n
O=C(CCN1C(=O)NC2(CCCC2)C1=O)Nc1ccc(-c2nc3ccccc3s2)cc1 | 26.4 | n | n | n | n | n
O=C(Nc1cccc(Cl)c1)Nc1ccccc1C(=O)O | n | n | n | n | n | n
c1ccc(-c2cncnc2)nc1 | n | n | n | n | n | n
CCOC(=O)c1nnn(-c2ccc(OC)cc2)c1N | n | n | n | n | n | n
Cc1ccc(C)c(C(C)NC(=O)c2ccccc2Br)c1 (stereo not drawn) | n | n | n | n | n | n
Cc1cccc(NCC(=O)N/N=C\c2c[nH]c3ccccc23)c1 | 16.4 | n | n | n | n | n
Cc1ccc(N=Nc2ccc(O)cc2)c(Br)c1 | 13.2 | n | n | n | n | n
C=CCC[C@H](Cc1ccc(F)cc1)C(=O)OC[C@@H](NC(=O)[C@@H](CC=C)CC(=O)N[C@@H](CO)Cc1ccccc1)C(C)(C)C | 31 | 20 | n | n | n | n
O=C(COc1ccccc1Cl)Nc1ccc(CN2CCCCC2)cc1 | n | n | n | n | n | n
CCc1ccc(NC(=O)c2ccc(OC)c([N+](=O)[O-])c2)cc1 | 12 | n | n | n | n | n
SMILES | NR3A LBD binder | ADAM10 inh | MPTP inh | ADAM17 inh | SKN-1 block | MT1-MMP act inh
O=C(CSc1ccccc1)Nc1ccc2sccc2c1 | 17 | n | n | n | n | n
O=C(COC(=O)Cc1c[nH]c2ccccc12)Nc1ccccc1 | n | n | n | n | n | n
CCOc1ccc(C(=O)NC(=S)Nc2cccc(NC(=O)c3ccco3)c2)cc1[N+](=O)[O-] | 16 | n | n | n | n | n
CCOC(=O)c1c(CN2CCCCC2)n(C)c2cc(Br)c(OC)cc12 | n | n | n | n | n | n
O=C(Cc1ccccc1)NC(CSSCC(NC(=O)Cc1ccccc1)C(=O)O)C(=O)O (stereo not drawn) | 36.1 | n | n | n | n | n
COc1ccccc1-c1cn(S(=O)(=O)c2ccc(C)cc2)nc1N | n | n | n | n | n | n
CCOc1ccc2nc(NC(=O)CSc3ccccc3)sc2c1 | 30 | n | n | n | n | n
Cc1cc2cc(CN(CC3CCCO3)C(=S)NCc3ccco3)c(=O)[nH]c2cc1C (stereo not drawn) | 13.1 | n | n | n | n | n
O=c1c2cc(N3CCOCC3)ccc2[nH]c(=S)n1Cc1ccc(Cl)cc1 | 37.9 | n | n | n | n | n
CCOC(=O)CN(C(=O)CNC(=O)c1cccs1)C(C(=O)NC1CCCCC1)c1cccs1 (stereo not drawn) | n | n | n | n | 46 | n
Cc1ccc(-c2cc(-c3cccc(F)c3)n[nH]2)c(O)c1 | 17 | n | n | n | n | n
Fc1ccc(-c2nc3ccc(Cl)cn3c2Cc2ccsc2)cc1 | x | n | n | n | 40 | n
O=C(CSc1ccccc1)Nc1ccc(-c2nc3ccccc3[nH]2)cc1 | 33 | n | n | n | n | n
COc1ccc(C(CC(=O)N2CCCC(C)C2)c2c(OC)cc(OC)c3c(-c4ccccc4)cc(=O)oc23)cc1 (stereo not drawn) | 16 | n | n | n | n | n
O=C(Nc1nnc(CSCc2ccc(Cl)cc2)s1)c1cccc([N+](=O)[O-])c1 | 19 | n | n | n | n | n
CC(=O)c1sc(N)c(C(=O)OC(C)C)c1C | n | n | n | n | n | n
COc1ccc(CC(=O)N2CCCC(C)C2)cc1 (stereo not drawn) | n | n | n | n | 37 | n
CCc1nc2ccccc2c(C(=O)OCC(=O)N(CCOC)c2c(N)n(Cc3ccccc3)c(=O)[nH]c2=O)c1C | n | n | n | n | 41.1 | n
CCCNC(=O)c1ccc2c(c1)C1C3CCC(C3)C1C(c1ccccc1)N2 (stereo not drawn) | n | n | n | n | 48 | n
Cc1ccccc1-c1nc(-c2ccc(Br)o2)no1 | n | n | n | n | 46 | n
O=C(Nc1ccc(F)cc1)Nc1cnccn1 | n | n | n | n | n | n

From PubChem
